Key:
WIL2 = assay: Compound was tested for inhibition of human W1L2 cell growth.; format: functional, cell-based
Mus musculus [1] = species: Mus musculus; assay: Compound was tested for inhibition of L1210 cell growth in mouse.; format: functional, organism-based
Mus musculus [2] = species: Mus musculus; assay: Compound was tested for inhibition of L1210:R D1694 cell growth in mouse.; format: functional, organism-based; conditions: L1210 (RD1694)
Thymidylate synthase = Thymidylate synthase (Mus musculus, UniProt P07607); assay: Inhibition of Thymidylate Synthase(TS) from mouse L1210 cells; format: cell-based; conditions: read-out: Ki app
Thymidylate synthase, sequence (P07607 whole entry): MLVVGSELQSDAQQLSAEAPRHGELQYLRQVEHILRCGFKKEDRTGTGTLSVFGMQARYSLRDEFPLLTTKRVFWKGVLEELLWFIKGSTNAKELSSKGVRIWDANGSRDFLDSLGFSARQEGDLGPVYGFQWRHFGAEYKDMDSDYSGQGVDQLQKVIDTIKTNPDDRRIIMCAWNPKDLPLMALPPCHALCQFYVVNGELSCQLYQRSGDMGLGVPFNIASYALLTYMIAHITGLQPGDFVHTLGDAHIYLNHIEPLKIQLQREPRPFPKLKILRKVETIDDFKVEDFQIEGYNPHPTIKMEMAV

Mus musculus [3] = species: Mus musculus; assay: Compound was tested for inhibition of L1210:1565 cell growth in mouse.; format: functional, organism-based
Method in brief: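 Growth inhibition measured in L1210:1565, a mouse L1210 mutant line with an impaired reduced folate/MTX transport carrier. The line was selected for resistance to CI-920, an RFC-transported agent, and is cross-resistant to MTX. Result expressed as IC50.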

SMILES: C#CCN(Cc1ccc2nc(C)nc(O)c2c1)c1ccc(C(=O)N[C@@H](CCC(=O)NC(C)(C)C(=O)O)C(=O)O)cc1
- IC50 (WIL2): 310 nM
- IC50 (Mus musculus [1]): 2500 nM
- IC50 (Mus musculus [2]): 7100 nM
- Ki (Thymidylate synthase): 42 nM
- IC50 (Mus musculus [3]): 70000 nM

From ChEMBL document CHEMBL1130343, “Folate-based inhibitors of thymidylate synthase: synthesis and antitumor activity of gamma-linked sterically hindered dipeptide analogues of 2-desamino-2-methyl-N10-propargyl-5,8-dideazafolic acid (ICI 198583)” (J Med Chem, 1997)
